Variants at the floor of the assay were thinned out.
B1: tRNA (parent)
chain: GUUCCGUUGGCGUAAUGGUAACGCGUCUCCCUCCUAAGGAGAAGACUGCGGGUUCGAGUCCCGUACGGAACG

Variants of: B1
Test: yeast fitness relative to wild type (ratio to wild type); higher = fitter; tRNA-Arg(CCU), competitive growth, 37 C, YPD
Outline: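 Amplicons of the tRNA-Arg(CCU) gene were sequenced, 100-nucleotide paired-end, from the start population and from each end population of a pooled yeast competition. The competition, in six parallel replicates, lasted 24 hours in YPD at 37°C. Fitness relative to wild type was calculated from changes in genotype frequencies. Genotypes had to have ≥ 100 starting reads, and estimates < 0.5 were set to 0.5.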

Variant | yeast fitness
U8C C29A A65C C66G | ≤ 0.5
U8C C30G C49A G68A | ≤ 0.5
U8C C30G C31G U54C C61G | ≤ 0.5
U8C C22U C34A | 0.952
U8C | 1.03
U8C C22G C55G | ≤ 0.5
U8C C24U U26A | 0.607
U8C A15C A45C | 0.674
U8C A42U | 0.791
U8C C31A A42G A43G G68C | 0.559
U8C C22A A36C G63A G67C | ≤ 0.5
U8C C22G U47C U53G | ≤ 0.5
U8C A14G G68A | 0.534
U8C C22U U53A | ≤ 0.5
U8C C11U | 1.02
U8C C11G | 0.686
U8C C11A | 0.698
U8C A45C C46U | 0.716
U8C A15U A20C G23A G50C | ≤ 0.5
U8C A15G U19A C29A A36G G51A | ≤ 0.5
U8C A15U U28A C33G | ≤ 0.5
U8C A21G A70G | 0.747
U8C C11U C27A C30G C46U U47A | 0.603
U8C A15C U32C A69C | ≤ 0.5

Variant | yeast fitness
U8C C11G G58U | ≤ 0.5
U8C C22U C30U C33U A45C | ≤ 0.5
U8C A20G C34G A37G G44A | 0.627
U8C C11A C66G | ≤ 0.5
U8C C22U A69C | 0.505
U8C A14G U32A | 0.538
U8C A65C | 0.964
U8C A65G | 0.929
U8C A20G A65G G68A | ≤ 0.5
U8C A15U C22U A40C G48C U54C C62U | 0.557
U8C C27A A40G C46G C62G | ≤ 0.5
U8C C22U | 0.768
U8C C22A | 0.932
U8C C30G C31G C66U | ≤ 0.5
U8C A14C G18A C31U A45G | ≤ 0.5
U8C C24G C29A A43U G68C | ≤ 0.5
U8C C11U A21G | 0.7
U8C C11A G18C C27G | ≤ 0.5
U8C A43C | 0.939
U8C A15C U32C | ≤ 0.5
U8C C30G | 0.674
U8C C30A | 0.948
U8C C30U | 0.935
U8C A57G C66U | 0.704

Variant | yeast fitness
U8C C27U C31A | 0.56
U8C A21C C27U C49U G58C C61A A65U | ≤ 0.5
U8C A14U C22G C30U | 0.581
U8C A42U C62U A65C | 0.534
U8C C22G C49U U64C | 0.679
U8C C27U A40G G44A C62A | ≤ 0.5
U8C C11U C34G | ≤ 0.5
U8C A21U C24A | ≤ 0.5
U8C C29A | 0.664
U8C C29U | 0.937
U8C A20U A57G | ≤ 0.5
U8C A45U A65U | 0.709
U8C C24A C46G G63A | 0.597
U8C A42G C49G C62A | ≤ 0.5
U8C C29G A37G G67C | 0.573
U8C A21G A69C | 0.761
U8C A37C | 0.892
U8C A20U A21U U26G C31A U53A A69C | ≤ 0.5
U8C C27U C34G | ≤ 0.5
U8C A21U C34A A40C G68C | ≤ 0.5
U8C A15C C34U A57C | ≤ 0.5
U8C C30G C31G C55U | ≤ 0.5
U8C C24U A42C G50U | 0.674
U8C A20G C66U | 0.624

Variant | yeast fitness
U8C C29A A37G | 0.616
U8C A42G G68A | 0.63
U8C C22U C29U | ≤ 0.5
U8C A14U C30A C66U A70G | 0.546
U8C C22A U53A | ≤ 0.5
U8C C30G C33G | ≤ 0.5
U8C C24G C55A | ≤ 0.5
U8C A40C C55G | ≤ 0.5
U8C A20G C34G C66U | 0.696
U8C A36G | 0.865
U8C C29A C34G A36G A40C G41A U47A U64C | ≤ 0.5
U8C C11U G17C C31A A65C | ≤ 0.5
U8C C27U A42U | 0.552
U8A U59C | 0.748
U8C A57G | 0.856
U8C A57C | 0.599
U8C A57U | 0.788
U8C C31U | 1.07
U8C A42U A70G | 0.729
U8C C27G G39C | ≤ 0.5
U8C C11U U16C C46U C49A | 0.573
U8C C24A | 0.616
U8C C24U A45U | 0.608
U8C A45U U59C | 0.57

Variant | yeast fitness
U8C A15U U16A U26A G58A | ≤ 0.5
U8C C27G C29A A70G | ≤ 0.5
U8C A15C C27U A45C | ≤ 0.5
U8C A45C C66U | 0.626
U8C C11G G63A C66G | ≤ 0.5
U8C A69C | 0.991
U8C A69U | 0.933
U8C A57U C61U | 0.536
U8C A20G C61G | ≤ 0.5
U8C A65U A69C | 0.615
U8C C11G C46U | ≤ 0.5
U8C A14U C30A C61U C62A A70G | 0.532
U8C A42U C62A C66U | ≤ 0.5
U8C C33A C55G A69C | ≤ 0.5
U8C A14U C22G C30U A57C C61A G67A | ≤ 0.5
U8C A42G A70C | ≤ 0.5
U8C A15C U32C C61U A65U C66U | ≤ 0.5
U8C C30A C31U U54C | ≤ 0.5
U8C C27U U28G C33G A36G | ≤ 0.5
U8C C27A A42C | 0.532
U8C C22G U54A U59A C61U | ≤ 0.5
U8C C27U U32A C66U G67C | ≤ 0.5
U8C C33U | 0.728
U8C A21U U32A C49U C55U | ≤ 0.5

Variant | yeast fitness
U8C C22U G58C | ≤ 0.5
U8C A14C C27G C46G A65G | ≤ 0.5
U8C C11U C46U C49A | ≤ 0.5
U8C C30G C46A U47G C49A G52A G58C U64G A65G | ≤ 0.5
U8C A70C | 0.922
U8C A15U G38C G39A A43C C60G A65C | ≤ 0.5
U8C A45U C49U | 0.714
U8C C27U C31A C55A G56A | 0.579
U8C C29U U35G C62U | ≤ 0.5
U8C A15C G41A G52C | ≤ 0.5
U8C C29A C34G A36G A37G A40C U47A U64C | ≤ 0.5
U8C A43U G50C | ≤ 0.5
U8C A15C A57G A69C | ≤ 0.5
U8C C27U C31A C55A G56A A65G | ≤ 0.5
U8C A45G | 0.906
U8C A14C C33A C46A G67A | ≤ 0.5
U8C A15C A21U | ≤ 0.5
U8C C31G A45G C62G | ≤ 0.5
U8C A21G A42G | 0.675
U8C C27A | 0.791
U8C C27G | 0.647
U8C C27U | 0.792
U8C C22U C27U G58C | ≤ 0.5
U8C A14U G48C A70C | ≤ 0.5

Variant | yeast fitness
U8C C11A C30A | ≤ 0.5
U8C A40G C55U A65C | ≤ 0.5
U8C C22G C27U C49U U64C | ≤ 0.5
U8C A43C C49G C61A | 0.693
U8C A15C | 0.848
U8C C22A U64A G68C | ≤ 0.5
U8C A20C G51A | ≤ 0.5
U8C C11A A20U C66U | ≤ 0.5
U8C C29G U35G C61U | ≤ 0.5
U8C A21U U53G A57C | ≤ 0.5
U8C C27U C62U | 0.736
U8C A36U G38A G68C | ≤ 0.5
U8C A42G G51U A57U | ≤ 0.5
U8C A14U C22G C30U U54C | ≤ 0.5
U8C A20U C29U C30G A37G G44A | ≤ 0.5
U8C A21U G67C A69U | ≤ 0.5
U8C C22U C31U C60A | ≤ 0.5
U8C A14C C33A C46A | ≤ 0.5
U8C A15G G25C A45U | 0.684
U8C A15C C31A | ≤ 0.5
U8C A20G C33A G44A C61U | ≤ 0.5
U8C A40C C62G | ≤ 0.5
U8C A43C C49G | 0.597

— the RNAGym collection of RNA variant scans (doi:10.1126/science.aae0568)
